Only a selection was taken, and hits are over-represented in it overall.
HSF1 inhib: HSF1 inhibition; 300,000 tested, 0.77% active; AID 2098; NIH3T3-HGL HSE-luciferase, MG132-induced, luminescence 8 h; hits give low values; activity change, negative = inhibition, % at 7.5 µM (by protocol);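 active = more than half of replicate wells show activity change below -50%, luminescence cut by over half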;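 also: luciferase reports HSF-1 transcriptional activity via heat shock element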
Hsp70 act: transcriptional activators of Hsp70; HeLa Hsp70 promoter luciferase reporter, luminescence; scaled: vehicle 0, proteasome-inhibitor control 100%; activation, % at 10 µM; 200,000 tested, 0.04% active;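 active = activation above the mean across all tested compounds plus 3 SD, cutoff set per campaign, cut at about 5.5% in these data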
Lmaj promast: inhibitors of Leishmania major promastigote growth; Leishmania major promastigotes, resazurin fluorescence viability; inhibition, % at 10 µM; 200,000 tested, 9% active; AID 1063; in the data active = inhibition above about 50%;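 also: promastigotes grown with compound for 44 hours at 28 °C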
T cruzi inh: blocks replication of Trypanosoma cruzi; T. cruzi beta-gal in NIH3T3, luminescence, 90 h; inhibition, % (test concentration not listed); 300,000 tested, 1.4% active; AID 1885;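 active = mean inhibition across valid replicates above about 55%, limit read from the data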;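 also: signal also drops with host cell toxicity which is not excluded here; higher percent means less beta-gal luminescence so fewer parasites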
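Test system: β-gal T. cruzi (Tulahuen C4) inside NIH/3T3 cells / Quantity: 5,000 cells/well / Measured by: luminescence from GalScreen with 0.05% NP40, read after 60 min / Medium: DMEM plus 2% FBS / Measure: parasite load inhibition, % / Reagent: Tulahuen C4 trypomastigotes, 5000/well / Schedule: co-culture of at least 90 h after 3 h attachment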
HSF1 activator: increases HSF-1 driven luciferase reporter signal; NIH3T3-HGL HSF-1 luciferase reporter, MG132, 8 h; 100% = twice DMSO control signal; activation, % at 9 µM; 300,000 tested, 1.7% active; AID 504408;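 active = mean replicate activation of at least 50% with a set share of replicates each reaching 50%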
Large screens that a line does not name were inactive.

CS(=O)(=O)N(CC(=O)Nc1ccc(Br)cc1)C1CCCCC1	none (no result: Hsp70 act, Lmaj promast)
C(=C\c1ccccc1)/CN1CCN(Cc2nc(Cc3ccccc3)no2)CC1	Lmaj promast 80
Cc1cc(C)cc(-n2ncc3c2CCCC3NC(=O)CCN2CCCC2=O)c1 (stereo not given)	none (no result: Hsp70 act, Lmaj promast)
CC1(CC(=O)N/N=C/c2cc(Br)c(O)cc2O)OCCO1	Lmaj promast 90.9
COC(=O)c1ccccc1NC1=C/C(=N\S(=O)(=O)c2cccs2)c2ccccc2C1=O	Lmaj promast 100
CCOC(=O)Cn1nnnc1C(C(C)C)N(Cc1cccs1)Cc1cc2cc(C)ccc2[nH]c1=O (stereo not given)	none
CCN(CC)CC(O)CN1c2ccccc2Sc2ccccc21 (stereo not given)	none (no result: Hsp70 act, Lmaj promast)
Cc1nc([N+](=O)[O-])c(Br)n1CC(=O)c1ccc(F)cc1	Lmaj promast 89 (no result: HSF1 inhib, T cruzi inh, HSF1 activator)
CC(C)(C)OC(=O)N[C@@H](Cc1ccccc1)c1nnc(SCC(=O)O)o1	none
Cc1cc(C(=O)CCl)c(C)n1-c1ccon1	Lmaj promast 97
NC(N)=Nc1nc(-c2ccccc2)c2cc(F)ccc2n1	Lmaj promast 100.0
COCCOC(=O)C1=C(C)NC(=O)NC1c1cn(-c2ccccc2)nc1-c1cccs1 (stereo not given)	none
Cc1cccc(NC(=O)CSc2c3c(nc4ccccc24)CCC3)n1	none
Cc1ccc(C(=O)NCCN2C3=NC[C@H](C)N3C[C@H]2Cc2ccc(O)cc2)cc1Br	none
COc1ccccc1NS(=O)(=O)c1cc(N/C(=N\S(=O)(=O)c2ccccc2)c2ccc(F)cc2)ccc1Cl	Lmaj promast 98.9
COc1cc(/C=N/NC(=O)C(Cc2c[nH]c3ccccc23)NC(=O)OCC(C)C)cc([N+](=O)[O-])c1O (stereo not given)	none
COc1ccc(-n2c(C)cc(-c3cn4cccc(C)c4n3)c2C)cc1	Lmaj promast 63.0
Cc1cc(C)n(-c2cc(N3CCN(S(=O)(=O)c4ccc5ccccc5c4)CC3)ccc2[N+](=O)[O-])n1	Lmaj promast 59
CCCS(=O)(=O)N1CCCC(C(=O)N2CCC(Cc3ccccc3)CC2)C1 (stereo not given)	HSF1 inhib -81.2
CC(=O)c1cccc(N=c2scc(-c3ccc(S(=O)(=O)N4CCOCC4)cc3)n2CCO)c1	Lmaj promast 94.9
CCOc1cc(/C=C2\SC(=N)N(c3nccs3)C2=O)ccc1OCCN1CCOCC1	Lmaj promast 96.9
COc1ccc(/C=N/OCC(=O)NC(c2ccccc2)c2ccccc2)cc1OC	Lmaj promast 100, T cruzi inh 57
CCOC(=O)c1c(CSc2ccccc2)n(C)c2cc(Br)c(OC)c(O)c12	none (no result: Hsp70 act, Lmaj promast)
Nc1ccc(Cl)c(S(=O)(=O)Nc2ccc(Cl)cc2)c1	T cruzi inh 64.0 (no result: Hsp70 act, Lmaj promast)
O=c1c2cc(N3CCOCC3)ccc2[nH]c(=S)n1Cc1ccccn1	HSF1 activator 67
CCNC(=O)CC1C(=O)N(c2cccc(C)c2)C(=O)N1CCC(C)C (stereo not given)	none (no result: Hsp70 act, Lmaj promast)
Cc1cc(NC(=O)CSc2nc3c(C)c(C)ccc3cc2C)no1	none (no result: Hsp70 act, Lmaj promast)
Cc1cc(/C=C2\SC(=S)N(Cc3ccco3)C2=O)c(C)n1-c1ccccc1	HSF1 inhib -66
O=C1CC(NS(=O)(=O)c2ccccc2F)CN1c1ccc2c(c1)OCCO2 (stereo not given)	none (no result: Hsp70 act, Lmaj promast)
O=C(N/N=C/c1sc(N2CCOCC2)nc1-c1ccccc1)c1cccc(S(=O)(=O)N2CCCC2)c1	T cruzi inh 77
COc1cc2c(cc1NCc1ccc3c(c1)OCO3)oc1ccccc12	none
O=[N+]([O-])C1=CC=C2C(=NC3(CCCCC3)N2O)C1=NCCc1ccccc1	Lmaj promast 75
Cc1ccc(C)c(NS(=O)(=O)c2ccc(NC(=O)CSc3ccc(Cl)cc3)cc2)c1	none
CCOc1cccc(C(=O)NNC(=O)CCC(=O)O)c1	none
COc1ccc(N2CCN(S(=O)(=O)c3ccc(OC)c(C(=O)N4CCOCC4)c3)CC2)cc1	none (no result: Hsp70 act, Lmaj promast)
CCC(C(=O)NC1CCCC1)n1nc(C)n2c(cc3occc32)c1=O (stereo not given)	none (no result: Hsp70 act, Lmaj promast)
Cc1nn(C)c(Cl)c1S(=O)(=O)N1CCC(CO)(CCc2ccccc2)CC1	none
Cc1ccccc1-c1nn(-c2ccc(F)cc2F)cc1CNCCN(C)C	Lmaj promast 74
Cc1cccc(N2CCN(c3ccc(N4C(=O)CCCC4=O)cc3[N+](=O)[O-])CC2C)c1 (stereo not given)	Lmaj promast 50
COC(=O)/C(C#N)=C/c1cc(C)sc1C	none (no result: Hsp70 act, Lmaj promast)
Fc1ccc(NCc2cccnc2)cc1	Lmaj promast 82.5
O=C1NC(=O)C2(COC(c3cccc([N+](=O)[O-])c3)OC2)S1 (stereo not given)	none
CCOC(=O)C1=C(C)NC(=O)NC1/C=C/c1ccccc1OC (stereo not given)	none
O=S(=O)(c1ccccc1)N1CCN(C2CCN(Cc3ccccc3)CC2)CC1	Lmaj promast 96.0
